Assay results: ChEMBL document CHEMBL4229389, “Synthesis and biological evaluation of clovamide analogues as potent anti-neuroinflammatory agents in vitro and in vivo” (Eur J Med Chem, 2018)
pIC50: −log10 of the molar value. Active and inactive are the calls of the source. The calls are words filed in the database; no cut-off is given here.

Legend:
[1] = system: BV-2; test: Anti-neuroinflammatory activity in […] assessed as reduction in LPS-induced NO production at 10 uM preincubated for 4 hrs followed by LPS stimulation for 24 hrs by Griess assay relative to control; type: functional; conditions: for inhibition at 10 µM: Mus musculus
Method in brief: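 Mouse microglial BV-2 cells in DMEM with 10% FBS. Pretreated at 10 µM for 4 h, then LPS 500 ng/mL for 24 h. Nitrite in supernatant measured with Griess reagent at 540 nm. Means ± S.E.M., n=3.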

[2] = system: BV-2; test: Anti-neuroinflammatory activity in […] assessed as reduction in LPS-induced NO production preincubated for 4 hrs followed by LPS stimulation for 24 hrs by Griess assay; type: functional, cell-based; conditions: Mus musculus
Method in brief: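 BV-2 cells pretreated 4 h over 0.78-100 µM (twofold series), then LPS 500 ng/mL for 24 h. Supernatant mixed 1:1 with Griess reagent, A540, against NaNO2 standard curve. IC50 by curve fitting; mean ± S.E.M. of three experiments.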

[3] = target: Nitric oxide synthase, inducible (Mus musculus) (UniProt P29477); test: Inhibition of LPS-induced iNOS in mouse BV2 cells after 4 hrs by DAF-FMDA dye-based fluorescence assay
Chain of Nitric oxide synthase, inducible (Mus musculus) (P29477 whole entry, looked up): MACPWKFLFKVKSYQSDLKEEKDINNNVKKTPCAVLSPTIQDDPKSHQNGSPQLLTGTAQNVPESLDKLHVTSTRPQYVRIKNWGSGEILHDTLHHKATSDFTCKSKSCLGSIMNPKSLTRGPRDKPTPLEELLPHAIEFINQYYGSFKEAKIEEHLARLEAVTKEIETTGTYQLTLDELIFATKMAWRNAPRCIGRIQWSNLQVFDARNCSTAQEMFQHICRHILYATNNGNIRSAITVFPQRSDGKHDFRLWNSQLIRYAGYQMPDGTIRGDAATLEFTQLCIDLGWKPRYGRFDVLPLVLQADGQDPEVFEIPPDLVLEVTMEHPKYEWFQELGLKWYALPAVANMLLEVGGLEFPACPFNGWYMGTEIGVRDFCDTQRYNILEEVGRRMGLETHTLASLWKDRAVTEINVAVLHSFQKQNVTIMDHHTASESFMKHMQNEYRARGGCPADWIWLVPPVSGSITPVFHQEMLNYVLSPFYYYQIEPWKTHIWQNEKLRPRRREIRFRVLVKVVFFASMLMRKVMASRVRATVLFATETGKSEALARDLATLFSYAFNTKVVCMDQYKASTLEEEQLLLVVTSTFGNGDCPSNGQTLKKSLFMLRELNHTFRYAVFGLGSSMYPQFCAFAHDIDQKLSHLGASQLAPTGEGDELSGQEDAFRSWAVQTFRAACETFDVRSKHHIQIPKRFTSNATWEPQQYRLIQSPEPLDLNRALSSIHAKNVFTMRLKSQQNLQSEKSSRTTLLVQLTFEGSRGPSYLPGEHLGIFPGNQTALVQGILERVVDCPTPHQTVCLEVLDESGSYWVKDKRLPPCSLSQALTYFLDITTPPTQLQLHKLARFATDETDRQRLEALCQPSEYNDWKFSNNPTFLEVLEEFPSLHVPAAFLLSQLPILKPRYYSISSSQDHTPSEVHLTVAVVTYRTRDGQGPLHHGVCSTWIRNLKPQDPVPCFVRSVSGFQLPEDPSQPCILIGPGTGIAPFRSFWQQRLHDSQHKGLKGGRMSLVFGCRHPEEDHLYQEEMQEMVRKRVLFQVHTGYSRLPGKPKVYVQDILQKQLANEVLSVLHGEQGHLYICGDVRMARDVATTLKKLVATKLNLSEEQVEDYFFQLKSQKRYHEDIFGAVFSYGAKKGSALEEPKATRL

[4] = Cytotoxicity against […] assessed as reduction in cell viability after 24 hrs by MTT assay; type: cell-based, BV-2; conditions: BV2 cells
Method in brief: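 BV-2 cells at 5 × 10^3/well, grown 12 h, then exposed to 1-100 µM for 24 h. MTT at 0.5 mg/mL final for 4 h at 37 ℃. Formazan dissolved in DMSO and read at 490 nm. CC50 as mean ± S.E.M. of three experiments.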

[5] = system: Mus musculus; test: Anti-neuroinflammatory activity in MPTP-induced C57BL/6 mouse assessed as alleviation of functional behaviour impairment at 10 mg/kg, po pre-treated daily for 7 days followed by 4 times MPTP addition at 2 hrs intervals and measured after 4 to 72 hrs post MPTP injection by rota rod test; type: organism-based
Method in brief: (§1)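 Male C57BL/6 mice, 7-8 weeks, 20-22 g, 8 per group. Pretrained 3 days on rota-rod, up to 25 rpm, to stay on 180 s. Dosed i.g. at 10 or 20 mg/kg daily for 7 days in 0.5% methylcellulose with 1% Tween 80, vehicle for controls. Then 4 i.p. MPTP injections (20 mg/kg) at 2-h intervals. Tested at 4, 24, 48 and 72 h; mean of three runs.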

[6] = system: BV-2; test: Anti-neuroinflammatory activity in […] assessed as reduction in LPS-induced iNOS expression preincubated for 2 hrs followed by LPS stimulation for 24 hrs by Western blot analysis; type: functional, cell-based
Method in brief: (§2)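 BV-2 cells at 5 × 10^5/well, pretreated at 1, 10 or 20 µM, then LPS 500 ng/mL. Lysed in RIPA with protease/phosphatase inhibitors. 30 µg protein blotted with primary antibodies 1:1000 and HRP secondary 1:5000, ECL detection. β-actin as loading control. Expressed as fold of control; at least three independent experiments, each in duplicate.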

[7] = system: Mus musculus; test: (§3) Anti-neuroinflammatory activity in MPTP-induced C57BL/6 mouse assessed as reduction in astroglial activation by measuring increase in glial fibrillary acidic protein expression in striatum at 10 to 20 mg/kg, po pre-treated daily for 7 days followed by 4 times MPTP addition at 2 hrs intervals and measured after 4 to 72 hrs post MPTP injection by DAB staining based immunohistochemistry method; type: functional, organism-based
[8] = system: BV-2; test: Anti-neuroinflammatory activity in […] assessed as reduction in LPS-induced IL-1beta expression preincubated for 2 hrs followed by LPS stimulation for 24 hrs by Western blot analysis; type: functional, cell-based; method in brief: as §2
[9] = system: Mus musculus; test: as §3, with “as” for “as reduction in astroglial activation by measuring”, “tyrosine hydroxylase positive cells” for “glial fibrillary acidic protein expression”; type: functional, organism-based
[10] = target: Transcription factor p65 (Mus musculus) (UniProt Q04207); test: Inhibition of LPS-induced nuclear translocation of NF-kappaB-p65 in mouse BV2 cells at 1 to 20 uM preincubated for 2 hrs followed by LPS stimulation for 2 hrs by Western blot analysis
Chain of Transcription factor p65 (Mus musculus) (Q04207 whole entry, looked up): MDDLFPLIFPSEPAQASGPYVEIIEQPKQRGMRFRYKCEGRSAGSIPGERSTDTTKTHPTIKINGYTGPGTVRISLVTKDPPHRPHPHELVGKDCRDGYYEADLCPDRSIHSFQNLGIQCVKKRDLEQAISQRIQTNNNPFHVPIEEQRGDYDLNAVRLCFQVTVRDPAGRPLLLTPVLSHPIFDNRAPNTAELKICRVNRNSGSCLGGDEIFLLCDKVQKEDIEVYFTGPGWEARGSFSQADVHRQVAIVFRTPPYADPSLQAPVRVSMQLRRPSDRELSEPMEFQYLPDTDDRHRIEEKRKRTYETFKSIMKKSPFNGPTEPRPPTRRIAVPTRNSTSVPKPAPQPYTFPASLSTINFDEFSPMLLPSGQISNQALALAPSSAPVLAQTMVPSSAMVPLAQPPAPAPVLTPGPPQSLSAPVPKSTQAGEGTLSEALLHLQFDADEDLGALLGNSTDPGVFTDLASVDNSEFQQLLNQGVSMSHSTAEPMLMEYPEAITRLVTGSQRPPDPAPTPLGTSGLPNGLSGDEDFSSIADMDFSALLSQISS

[11] = system: Mus musculus; test: as §3, with “substantia nigra” for “striatum”; type: functional, organism-based
[12] = system: Mus musculus; test: as §3, with “as” for “as reduction in astroglial activation by measuring”, “tyrosine hydroxylase positive cells” for “glial fibrillary acidic protein expression”, “substantia nigra” for “striatum”; type: functional, organism-based
[13] = system: BV-2; test: Anti-neuroinflammatory activity in […] assessed as reduction in LPS-induced TNF-alpha expression preincubated for 2 hrs followed by LPS stimulation for 24 hrs by Western blot analysis; type: functional, cell-based; method in brief: as §2
[14] = system: Mus musculus; test: Anti-neuroinflammatory activity in MPTP-induced C57BL/6 mouse assessed as alleviation of functional behaviour impairment at 20 mg/kg, po pre-treated daily for 7 days followed by 4 times MPTP addition at 2 hrs intervals and measured after 4 to 72 hrs post MPTP injection by rota rod test; type: organism-based; method in brief: as §1
[15] = system: BV-2; test: Anti-neuroinflammatory activity in […] assessed as reduction in LPS-induced COX-2 expression preincubated for 2 hrs followed by LPS stimulation for 24 hrs by Western blot analysis; type: functional, cell-based; method in brief: as §2

Q: Which inhibition [1] does the source give for COC(=O)[C@H](Cc1ccc(O)cc1)NC(=O)/C=C/c1ccc(O)cc1 here?
A: Its inhibition is “Active”.

Q: For COC(=O)C[C@H](NC(=O)/C=C/c1cccc(O)c1)C(=O)OC, which inhibition [1] is on record?
A: Its inhibition is “Active”.

Q: For COC(=O)C[C@H](NC(=O)/C=C/c1ccc(O)cc1)C(=O)OC, which inhibition [1] is on record?
A: The inhibition was “Active”.

Q: With COC(=O)[C@H](Cc1ccc(O)cc1)NC(=O)/C=C/c1ccc(O)c(OC)c1 as the compound, how does the inhibition [1] read?
A: Its inhibition is “Active”.

Q: With O=C(O)CC[C@H](NC(=O)/C=C/c1ccccc1)C(=O)O as the compound, how does the inhibition [1] read?
A: Its inhibition is “Active”.

Q: With COC(=O)CC[C@H](NC(=O)/C=C/c1cccc(O)c1)C(=O)OC as the compound, how does the inhibition [1] read?
A: The inhibition was “Active”.

Q: With O=C(/C=C/c1ccc(O)cc1)N[C@@H](Cc1ccc(O)cc1)C(=O)O as the compound, how does the pIC50 [2] read?
A: Its pIC50 is 5.47.

Q: What about the inhibition at 10 µM [1] of the same compound?
A: Its inhibition at 10 µM is over 50%.

Q: And the pIC50 [3]?
A: The pIC50 was 5.68.

Q: What about the CC50 at 24 h [4] of the same compound?
A: The CC50 at 24 h was over 100 µM.

Q: With COc1cc(/C=C/C(=O)N[C@@H](Cc2ccccc2)C(=O)O)ccc1O as the compound, how does the pIC50 [2] read?
A: Its pIC50 is 5.36.

Q: And the inhibition at 10 µM [1]?
A: Its inhibition at 10 µM is over 50%.

Q: And the pIC50 [3]?
A: Its pIC50 is 5.53.

Q: And the CC50 at 24 h [4]?
A: Its CC50 at 24 h is over 100 µM.

Q: For COC(=O)[C@H](Cc1ccc(O)cc1)NC(=O)/C=C/c1ccccc1, which inhibition [1] is on record?
A: Its inhibition is “Active”.

Q: With COc1cc(/C=C/C(=O)N[C@@H](CCC(=O)O)C(=O)O)ccc1O as the compound, how does the inhibition [1] read?
A: The inhibition was “Active”.

Q: For COC(=O)[C@H](Cc1ccccc1)NC(=O)/C=C/c1ccc(O)cc1, which inhibition [1] is on record?
A: Its inhibition is “Active”.

Q: Which results are given for O=C(/C=C/c1cccc(O)c1)N[C@@H](Cc1ccccc1)C(=O)O?
A: pIC50 [2]: 4.81; inhibition at 10 µM [1]: > 50%; pIC50 [3]: 4.53; CC50 at 24 h [4]: > 100 µM

Q: With COC(=O)[C@H](Cc1ccc(O)cc1)NC(=O)/C=C/c1cccc(O)c1 as the compound, how does the inhibition [1] read?
A: Its inhibition is “Active”.

Q: For COC(=O)[C@H](Cc1ccccc1)NC(=O)/C=C/c1ccc(O)c(OC)c1, which inhibition [1] is on record?
A: The inhibition was “Active”.

Q: With O=C(/C=C/c1ccc(O)cc1)N[C@@H](Cc1ccccc1)C(=O)O as the compound, how does the pIC50 [2] read?
A: Its pIC50 is 4.98.

Q: And the inhibition at 10 µM [1]?
A: Its inhibition at 10 µM is over 50%.

Q: And the pIC50 [3]?
A: The pIC50 was 5.07.

Q: And the CC50 at 24 h [4]?
A: The CC50 at 24 h was over 100 µM.

Q: Which inhibition [1] does the source give for COC(=O)[C@H](Cc1ccccc1)NC(=O)/C=C/c1ccccc1 here?
A: The inhibition was “Active”.

Q: What does the source list for COc1cc(/C=C/C(=O)N[C@@H](Cc2ccc(O)cc2)C(=O)O)ccc1O?
A: Activity [5]: Active; Activity [6]: Dose-dependent effect; Activity [7]: Active; Activity [8]: Dose-dependent effect; pIC50 [2]: 5.57; Activity [9]: Active; inhibition at 10 µM [1]: > 50%; inhibition [10]: Active; Activity [11]: Active; pIC50 [3]: 6.00; Activity [12]: Active; Activity [13]: Dose-dependent effect; CC50 at 24 h [4]: > 100 µM; Activity [14]: Active; Activity [15]: Dose-dependent effect

Q: With O=C(O)CC[C@H](NC(=O)/C=C/c1cccc(O)c1)C(=O)O as the compound, how does the inhibition [1] read?
A: The inhibition was “Active”.

Q: For O=C(/C=C/c1cccc(O)c1)N[C@@H](Cc1ccc(O)cc1)C(=O)O, which inhibition [1] is on record?
A: The inhibition was “Active”.

Q: Which inhibition [1] does the source give for O=C(/C=C/c1ccccc1)N[C@@H](Cc1ccc(O)cc1)C(=O)O here?
A: Its inhibition is “Active”.

Q: With O=C(/C=C/c1ccccc1)N[C@@H](Cc1ccccc1)C(=O)O as the compound, how does the pIC50 [2] read?
A: The pIC50 was 4.58.

Q: And the inhibition at 10 µM [1]?
A: Its inhibition at 10 µM is over 50%.

Q: What about the pIC50 [3] of the same compound?
A: The pIC50 was 4.72.

Q: What about the CC50 at 24 h [4] of the same compound?
A: Its CC50 at 24 h is over 100 µM.

Q: With COC(=O)[C@H](Cc1ccccc1)NC(=O)/C=C/c1cccc(O)c1 as the compound, how does the inhibition [1] read?
A: The inhibition was “Active”.

Q: With COC(=O)CC[C@H](NC(=O)/C=C/c1ccc(O)c(OC)c1)C(=O)OC as the compound, how does the inhibition [1] read?
A: The inhibition was “Active”.

Q: With COC(=O)CC[C@H](NC(=O)/C=C/c1ccccc1)C(=O)OC as the compound, how does the inhibition [1] read?
A: Its inhibition is “Active”.

Q: Which inhibition [1] does the source give for O=C(O)C[C@H](NC(=O)/C=C/c1ccc(O)cc1)C(=O)O here?
A: Its inhibition is “Active”.

Q: With O=C(O)C[C@H](NC(=O)/C=C/c1cccc(O)c1)C(=O)O as the compound, how does the inhibition [1] read?
A: Its inhibition is “Active”.
